Measurements published in ChEMBL document CHEMBL3352314, “Synthesis and antiproliferative activity of 8-hydroxyquinoline derivatives containing a 1,2,3-triazole moiety” (Eur J Med Chem, 2014).
In brackets after ≈: the same amount, converted by molar mass.

Assays:
U-251 = test: Antiproliferative activity against human U251 cells assessed as growth inhibition after 48 hrs by sulforhodamine B assay; type: functional; details: U-251, 48 h
Procedure, shortened: (§1)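 Cells in RPMI with penicillin:streptomycin added, exposed 48 h at 37 °C, 5% CO2 to 0.25, 2.5, 25 and 250 µg/mL compound in DMSO/RPMI (0.1% v/v). Doxorubicin (0.025–25 µg/mL) served as positive control. Cells were then fixed with 50% TCA and stained with sulforhodamine B, with protein read at 540 nm. Growth = 100×(T−T0)/(C−T0), using T0 and 48 h readings. GI50 was obtained by non-linear regression. Done in triplicate.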

MCF7 = test: Antiproliferative activity against human MCF7 cells assessed as growth inhibition after 48 hrs by sulforhodamine B assay; type: functional; details: MCF7, 48 h; procedure, shortened: as §1
NCI/ADR-RES = test: Antiproliferative activity against human NCI/ADR-RES cells assessed as growth inhibition after 48 hrs by sulforhodamine B assay; type: functional; procedure, shortened: as §1
786-0 = test: Antiproliferative activity against human 786-0 cells assessed as growth inhibition after 48 hrs by sulforhodamine B assay; type: functional; details: 786-0, 48 h; procedure, shortened: as §1
NCI-H460 [1] = test: Antiproliferative activity against human NCI-H460 cells assessed as growth inhibition after 48 hrs by sulforhodamine B assay; type: functional; details: NCI-H460, 48 h; procedure, shortened: as §1
[2] = Antiproliferative activity against human PC3 cells assessed as growth inhibition after 48 hrs by sulforhodamine B assay; type: functional; details: PC-3, 48 h; procedure, shortened: as §1
[3] = Antiproliferative activity against human OVCAR3 cells assessed as growth inhibition after 48 hrs by sulforhodamine B assay; type: functional; details: OVCAR-3, 48 h; procedure, shortened: as §1
[4] = Antiproliferative activity against human HaCaT cells assessed as growth inhibition after 48 hrs by sulforhodamine B assay; type: cell-based; procedure, shortened: as §1
HaCaT [5] = test: Selectivity index, ratio of GI50 for human HaCaT cells to GI50 for human U251 cells; type: functional
HaCaT [6] = test: Selectivity index, ratio of GI50 for human HaCaT cells to GI50 for human MCF7 cells; type: functional
HaCaT [7] = test: Selectivity index, ratio of GI50 for human HaCaT cells to GI50 for human NCI/ADR-RES cells; type: functional
HaCaT [8] = test: Selectivity index, ratio of GI50 for human HaCaT cells to GI50 for human 786-0 cells; type: functional
NCI-H460 [9] = test: Selectivity index, ratio of GI50 for human HaCaT cells to GI50 for human NCI-H460 cells; type: functional
HaCaT [10] = test: Selectivity index, ratio of GI50 for human HaCaT cells to GI50 for human PC3 cells; type: functional
HaCaT [11] = test: Selectivity index, ratio of GI50 for human HaCaT cells to GI50 for human OVCAR3 cells; type: functional

SMILES	GI50 (U-251)	GI50 (MCF7)	GI50 (786-0)	GI50 (NCI-H460 [1])	GI50 (NCI/ADR-RES)	GI50 [2]	GI50 [3]	GI50 at 48 h [4]	RatioGI50 (HaCaT [5])	RatioGI50 (HaCaT [6])	RatioGI50 (HaCaT [7])	RatioGI50 (HaCaT [8])	RatioGI50 (NCI-H460 [9])	RatioGI50 (HaCaT [10])	RatioGI50 (HaCaT [11])
CC1(C)O[C@H]2[C@@H](O1)[C@@H](Cn1cc(CCCOc3cccc4cccnc34)nn1)O[C@@H]1OC(C)(C)O[C@@H]12	24.3 µg/mL (≈ 48.9 µM)	2.6 µg/mL (≈ 5.24 µM)	30.8 µg/mL (≈ 62 µM)	30.1 µg/mL (≈ 60.6 µM)	28.6 µg/mL (≈ 57.6 µM)	16.2 µg/mL (≈ 32.6 µM)	< 0.25 µg/mL	29.4 µg/mL (≈ 59.2 µM)	1.2	11.3	1	0.9	1	1.8	>117.6
c1cncc(CCCn2cc(CCCOc3cccc4cccnc34)nn2)c1	25.1 µg/mL (≈ 67.2 µM)	27.8 µg/mL (≈ 74.4 µM)	69.4 µg/mL (≈ 186 µM)	44.3 µg/mL (≈ 119 µM)	12.5 µg/mL (≈ 33.5 µM)	26.7 µg/mL (≈ 71.5 µM)	39.1 µg/mL (≈ 105 µM)	25 µg/mL (≈ 66.9 µM)	1	0.9	2	0.4	0.6	0.9	0.6
Fc1ccc(Cn2cc(CCCOc3cccc4cccnc34)nn2)cc1	20.7 µg/mL (≈ 57.1 µM)	11.7 µg/mL (≈ 32.3 µM)	195 µg/mL (≈ 538 µM)	34.4 µg/mL (≈ 94.9 µM)	49.4 µg/mL (≈ 136 µM)	20.1 µg/mL (≈ 55.5 µM)	23.1 µg/mL (≈ 63.7 µM)	115 µg/mL (≈ 318 µM)	5.6	9.8	2.3	0.6	3.3	5.7	5
Ic1ccc(Cn2cc(CCCOc3cccc4cccnc34)nn2)cc1	> 250 µg/mL	25 µg/mL (≈ 53.2 µM)	22.6 µg/mL (≈ 48.1 µM)	24.6 µg/mL (≈ 52.3 µM)	> 250 µg/mL	24.7 µg/mL (≈ 52.5 µM)	24.7 µg/mL (≈ 52.5 µM)	> 250 µg/mL	–	>10	–	>11.1	>10.2	>10.1	>10.1
c1ccc(Cn2cc(CCCOc3cccc4cccnc34)nn2)cc1	25.2 µg/mL (≈ 73.2 µM)	12.7 µg/mL (≈ 36.9 µM)	25 µg/mL (≈ 72.6 µM)	28.6 µg/mL (≈ 83 µM)	10.4 µg/mL (≈ 30.2 µM)	16.8 µg/mL (≈ 48.8 µM)	24.3 µg/mL (≈ 70.6 µM)	12.7 µg/mL (≈ 36.9 µM)	0.5	1	1.2	0.5	0.4	0.8	0.5
Clc1cc(Cl)c(Cn2cc(CCCOc3cccc4cccnc34)nn2)c(Cl)c1	3.1 µg/mL (≈ 6.92 µM)	2.9 µg/mL (≈ 6.48 µM)	5.6 µg/mL (≈ 12.5 µM)	7.4 µg/mL (≈ 16.5 µM)	2.8 µg/mL (≈ 6.25 µM)	2.8 µg/mL (≈ 6.25 µM)	11.4 µg/mL (≈ 25.5 µM)	5.3 µg/mL (≈ 11.8 µM)	1.7	1.8	1.9	0.9	0.7	1.9	0.5
Brc1ccc(Cn2cc(CCCOc3cccc4cccnc34)nn2)cc1	8.4 µg/mL (≈ 19.8 µM)	28 µg/mL (≈ 66.1 µM)	25.9 µg/mL (≈ 61.2 µM)	11.7 µg/mL (≈ 27.6 µM)	25.8 µg/mL (≈ 60.9 µM)	8.4 µg/mL (≈ 19.8 µM)	27.2 µg/mL (≈ 64.3 µM)	29.2 µg/mL (≈ 69 µM)	3.5	1	1.1	1.1	2.5	3.5	1.1

Continued by falling GI50 (U-251), values first:

GI50 (U-251)	GI50 (MCF7)	GI50 (786-0)	GI50 (NCI-H460 [1])	SMILES	GI50 (NCI/ADR-RES)	GI50 [2]	GI50 [3]	GI50 at 48 h [4]	RatioGI50 (HaCaT [5])	RatioGI50 (HaCaT [6])	RatioGI50 (HaCaT [7])	RatioGI50 (HaCaT [8])	RatioGI50 (NCI-H460 [9])	RatioGI50 (HaCaT [10])	RatioGI50 (HaCaT [11])
26.5 µg/mL (≈ 60.4 µM)	27.2 µg/mL (≈ 62 µM)	26.1 µg/mL (≈ 59.5 µM)	29.2 µg/mL (≈ 66.6 µM)	O=C(Cn1cc(CCCOc2cccc3cccnc23)nn1)OCc1ccc(F)c(F)c1	4.9 µg/mL (≈ 11.2 µM)	2.9 µg/mL (≈ 6.61 µM)	15.1 µg/mL (≈ 34.4 µM)	21.4 µg/mL (≈ 48.8 µM)	0.8	0.8	4.4	0.8	0.7	7.4	1.4
18.2 µg/mL (≈ 47.8 µM)	21.3 µg/mL (≈ 56 µM)	8.5 µg/mL (≈ 22.3 µM)	23.7 µg/mL (≈ 62.3 µM)	Fc1ccc(Cn2cc(CCCOc3cccc4cccnc34)nn2)cc1F	42.1 µg/mL (≈ 111 µM)	6.6 µg/mL (≈ 17.4 µM)	63.5 µg/mL (≈ 167 µM)	41.7 µg/mL (≈ 110 µM)	2.3	1.9	1	4.9	1.8	6.3	0.7
9.8 µg/mL (≈ 22.9 µM)	3.1 µg/mL (≈ 7.24 µM)	7.9 µg/mL (≈ 18.4 µM)	10.4 µg/mL (≈ 24.3 µM)	FC(F)(F)Oc1ccc(Cn2cc(CCCOc3cccc4cccnc34)nn2)cc1	5.5 µg/mL (≈ 12.8 µM)	5 µg/mL (≈ 11.7 µM)	24.5 µg/mL (≈ 57.2 µM)	4 µg/mL (≈ 9.34 µM)	0.4	1.3	0.7	0.5	0.4	0.8	0.2
8.7 µg/mL (≈ 19 µM)	9.6 µg/mL (≈ 21 µM)	> 250 µg/mL	7.9 µg/mL (≈ 17.3 µM)	Clc1ccc(Br)cc1Cn1cc(CCCOc2cccc3cccnc23)nn1	2.5 µg/mL (≈ 5.46 µM)	8.2 µg/mL (≈ 17.9 µM)	8 µg/mL (≈ 17.5 µM)	4.9 µg/mL (≈ 10.7 µM)	0.6	0.5	2	–	0.6	0.6	0.6
3.4 µg/mL (≈ 8.97 µM)	6.2 µg/mL (≈ 16.4 µM)	2.8 µg/mL (≈ 7.39 µM)	11.2 µg/mL (≈ 29.6 µM)	Clc1ccc(Cn2cc(CCCOc3cccc4cccnc34)nn2)cc1	11.6 µg/mL (≈ 30.6 µM)	3.6 µg/mL (≈ 9.5 µM)	8.1 µg/mL (≈ 21.4 µM)	4.2 µg/mL (≈ 11.1 µM)	1.2	0.7	0.4	1.5	0.4	1.2	0.5
0.039 µg/mL (≈ 0.0718 µM)	0.038 µg/mL (≈ 0.0699 µM)	0.15 µg/mL (≈ 0.276 µM)	< 0.025 µg/mL	COc1cccc2c1C(=O)c1c(O)c3c(c(O)c1C2=O)C[C@@](O)(C(=O)CO)C[C@@H]3O[C@H]1C[C@H](N)[C@H](O)[C@H](C)O1 [DOXORUBICIN]	0.54 µg/mL (≈ 0.994 µM)	3.8 µg/mL (≈ 6.99 µM)	0.43 µg/mL (≈ 0.791 µM)	0.11 µg/mL (≈ 0.202 µM)	–	–	–	–	–	–	–
